TAAR1 antag: human TAAR1 antagonists, primary screen, Fluo-8 calcium fluorescence, CHO RD-HGA16 cells. Trace amine-associated receptor 1 (Homo sapiens), Q96RJ0. antagonist. inhibition, % at 3 µM. 360,000 compounds, 1.5% hits. AID 624466, 2012;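 active means inhibition above a per-plate cutoff, the mean inhibition of test compounds on that plate plus 3 SD, cut at about 49% in these data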;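 further: 0% = DMSO plus EC80 beta-PEA response and 100% = DMSO alone without agonist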
Target sequence (Q96RJ0 whole entry, looked up): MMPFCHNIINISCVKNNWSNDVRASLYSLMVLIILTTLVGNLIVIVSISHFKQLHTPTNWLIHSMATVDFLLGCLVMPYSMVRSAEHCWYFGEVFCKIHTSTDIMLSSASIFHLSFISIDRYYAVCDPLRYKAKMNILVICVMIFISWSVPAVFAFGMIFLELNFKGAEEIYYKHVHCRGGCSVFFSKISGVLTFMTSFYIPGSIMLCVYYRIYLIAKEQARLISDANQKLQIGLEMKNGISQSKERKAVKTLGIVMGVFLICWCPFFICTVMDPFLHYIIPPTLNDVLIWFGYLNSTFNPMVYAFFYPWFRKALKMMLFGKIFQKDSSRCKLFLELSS
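Test system – hTAAR1-expressing CHO RD-HGA16 cells, Gα16-coupled · Also added – β-PEA at EC80 concentration, post-compound challenge · Compound – 3 µM, single point · Incubation – dye loading 75 min at 37 °C, then 30 min room temperature · Measured by – Fluo-8 intracellular calcium dye fluorescence, real-time kinetic reads · Benchmarks – vehicle and agonist controls · Replicates – singlicate, one well per test compound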
OXTR ag: human OXTR agonists, primary screen, fluorescence, CHO-OTR cells, Fluo-8 calcium | Fluo-8 calcium fluorescence; normalized: DMSO 0%, oxytocin 100% | activation, % at 3 µM | 320,000 compounds, 0.32% hits;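 active means activation above the mean of all tested compounds plus 3 SD, cutoff set per screening run, cut at about 20% in these data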;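 further: peak over basal fluorescence ratio from a 100 s FLIPR kinetic read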
V1R ag counter: agonists of human V1a receptor, primary screen, counter-screen for OXTR agonist project, fluorescence, CHO-V1R cells. Vasopressin V1a receptor (Homo sapiens), P37288. Fluo-8 calcium fluorescence, agonist mode; 0% DMSO, 100% 3 nM vasopressin. activation, % at 3 µM. 320,000 compounds, 0.25% hits. AID 2797, 2010;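 active means activation above the mean activation of all tested compounds plus 3 SD, per screening run, cut at about 20% in these data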;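 further: signal is peak over basal fluorescence ratio across a 100 second FLIPR read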
Target sequence (P37288 whole entry, looked up): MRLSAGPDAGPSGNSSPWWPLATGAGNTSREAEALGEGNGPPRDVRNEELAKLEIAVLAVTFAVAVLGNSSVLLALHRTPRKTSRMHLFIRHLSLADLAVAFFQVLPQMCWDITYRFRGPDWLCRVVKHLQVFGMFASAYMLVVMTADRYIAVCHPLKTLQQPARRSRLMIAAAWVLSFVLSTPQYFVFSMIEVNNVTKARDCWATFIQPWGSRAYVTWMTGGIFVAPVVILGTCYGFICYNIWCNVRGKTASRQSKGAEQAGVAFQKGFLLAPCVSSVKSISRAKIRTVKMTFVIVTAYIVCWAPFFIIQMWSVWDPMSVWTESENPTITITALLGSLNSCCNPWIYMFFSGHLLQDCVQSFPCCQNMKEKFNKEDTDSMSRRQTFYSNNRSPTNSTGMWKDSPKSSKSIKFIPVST
TAAR1 agonist: human TAAR1 agonists, primary screen, Fluo-8 calcium fluorescence, CHO RD-HGA16 cells; Trace amine-associated receptor 1 (Homo sapiens), Q96RJ0; vehicle wells 0%, saturating PEA agonist 100%; activation, % at 3 µM; 360,000 compounds, 0.99% hits; AID 624467, 2012;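 active means activation above the mean activation of all test compounds in the run plus 3 SD, cut at about 38% in these data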
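System: CHO-derived RD-HGA16 cells with stable Gα16 and human TAAR1 / Times: 17-24 h plating, Fluo-8 75 min 37 °C, 30 min RT / Technique: calcium-sensitive Fluo-8 signal, excitation 470-495, emission 515-575 nm / Measure: % activation relative to PEA EC100 response / Benchmarks: DMSO and PEA EC100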
OXTR potentiator: human OXTR potentiators, primary screen, fluorescence, CHO-OTR cells, Fluo-8 calcium | Fluo-8 calcium fluorescence, potentiator mode; 0% = oxytocin EC15, 100% = EC100 | activation, % at 3 µM | 320,000 compounds, 0.061% hits | Oxytocin receptor (Homo sapiens), P30559;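 active means activation above that plate's cutoff, the mean activation of tested compounds plus 3 SD, cut at about 6.6% in these data, passing the limit was not always enough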;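 further: 100% uses oxytocin at 75 nM as the full agonist control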
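System: human OTR in CHO cells / Also added: sub-maximal oxytocin, roughly EC15 / Control set: EC15 oxytocin low, 75 nM oxytocin high / Schedule: 6 min compound pre-incubation at room temperature, 100 s kinetic read / Compound: single-point 3.0 µM / Replication: singlicate / Technique: Fluo-8 calcium dye fluorescence / Read-out basis: % activation of max/min ratio relative to oxytocin controls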
OXTR ag confirm: human OXTR agonists, confirmation, fluorescence, CHO-OTR cells, triplicate. Fluo-8 calcium fluorescence, agonist. activation, % at 3 µM. AID 434963, 2010. 390 compounds, 20% hits. shares compounds with OXTR ag;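 active means mean activation above about 20% derived from the earlier single-dose screen, limit read from the data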;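 further: peak over minimum fluorescence ratio per well during a 100 second FLIPR read; 0% = DMSO alone and 100% = oxytocin high control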
V1aR counter 3x: V1a receptor agonists, calcium signal, counter-screen for OXTR agonist project, triplicate, fluorescence, CHO-V1R cells; 390 compounds, 10% hits; activation, % at 3 µM; AID 434991, 2010; Fluo-8 calcium fluorescence; shares compounds with OXTR ag;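 active means mean activation over triplicate exceeds the hit threshold set in the earlier primary screen, cut at about 20% in these data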;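 further: peak over basal fluorescence ratio within a 100 second read; 0% = DMSO alone and 100% = 3 nM vasopressin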
OXTR pot cf: human OXTR potentiators, confirmation, fluorescence, CHO-OTR cells, triplicate | 180 tested, under 10 active | shares compounds with OXTR potentiator | Fluo-8 calcium fluorescence, potentiation; scaled from low-dose to maximal oxytocin | activation, % at 3 µM | AID 434985, 2010;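 active means mean percent activation over triplicates above a cutoff set from solvent-only control plates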;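 further: compounds tested in the presence of an EC15 dose of oxytocin; 0% = EC15 oxytocin with DMSO and 100% = EC100 oxytocin with DMSO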
V1R ag confirm: V1a receptor agonists, calcium signal, confirmation, Fluo-8 calcium fluorescence, CHO-V1R cells; shares compounds with V1R ag counter; agonist; activation, % at 3 µM; 180 compounds, 20% hits; AID 434964, 2010;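 active means average activation exceeds primary screen hit cutoff, cut at about 21% in these data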;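 further: peak over basal fluorescence ratio during a 100 s FLIPR read; 0% = DMSO only wells and 100% = 3 nM vasopressin wells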
OXTR counter: human OXTR agonists, counter-screen for V1R agonist project, fluorescence, CHO-OTR cells, triplicate. activation, % at 3 µM. 180 compounds, 10% hits. shares compounds with V1R ag counter. Fluo-8 calcium fluorescence;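 active means mean activation over three repeats above the cutoff from the earlier oxytocin receptor agonist screen, cut at about 20% in these data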;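 further: peak over minimum fluorescence ratio within a 100 second FLIPR read; 0% = DMSO only wells and 100% = oxytocin high control wells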
Starred values were filed as active, the others as inactive; x = no result given. The list is not random: actives were taken first. Their share in the collection is about 2.3%.

SMILES | TAAR1 antag | OXTR ag | V1R ag counter | TAAR1 agonist | OXTR potentiator | others
COc1ccc(OCC#CCN2CCNCC2)cc1 | -12 | 1 | 2 | 0 | 3
CCCN1CC(C)C(OC(C)=O)(c2ccccc2)CC1C (stereo unspecified) | -12 | 2 | 1 | -2 | -13
CCC(=O)N1c2ccc(S(=O)(=O)CCC(=O)N3CCC4(CC3)OCCO4)cc2CC1C (stereo unspecified) | 6 | 1 | 0 | 5 | -4
O=c1[nH]c2ccccc2n1C1CCN(C(CCc2ccccc2)c2nnnn2-c2ccc3c(c2)OCCO3)CC1 (stereo unspecified) | 55* | x | x | 7 | x
Cc1cc(C)n(-c2ccc(NN=C(C#N)C#N)cc2)n1 | 24 | 19 | 18 | 15 | -19
COc1ccc(CC(C)NCCC(c2ccccc2)c2ccccc2)cc1 (stereo unspecified) | 43 | 21* | 12 | 42* | -18 | OXTR ag confirm=9;V1aR counter 3x=4
Cc1ccc2c(c1)C1CN(C)CCC1N2C(=O)Nc1cccc(Cl)c1 (stereo unspecified) | 22 | 30* | 20 | 34 | -12 | OXTR ag confirm=8;V1aR counter 3x=5
COc1cccc(NC(=O)[C@@H](NC(=O)N2C[C@H]3C[C@@H](C2)c2cccc(=O)n2C3)C(C)C)c1 | -4 | 3 | 0 | 3 | 11* | OXTR pot cf=-1
CCOC(=O)C(NC(=O)CC)(Nc1ccc(C(O)(C(=O)OCC)C(F)(F)F)cc1C)C(F)(F)F (stereo unspecified) | -3 | 0 | 0 | 1 | -13
CCCCc1nc(N2CCNCC2)c(C#N)c2c1CSC(C)(C)C2 | 17 | -1 | -1 | 40* | -11
NC(Cc1ccccc1)c1csc(Nc2ccccn2)n1 (stereo unspecified) | 12 | x | x | 6 | x
COc1ccc(C(c2nnnn2-c2ccc3c(c2)OCCO3)N2CCC(n3c(=O)[nH]c4ccccc43)CC2)cc1 (stereo unspecified) | 59* | x | x | 20 | x
C=C(C)c1cccc(C(C)(C)NC(=O)NC2CN3CCC2CC3)c1 (stereo unspecified) | -10 | 0 | 0 | 2 | -10
Cc1ccc2c(c1)cc1c(=O)n(CC(=O)N3CCC4(CC3)OCCO4)nc(C)n12 | -18 | 0 | -1 | 2 | -6
CCOc1cc2c(cc1OCC)-n1cccc1C(c1cc(C)c(OC)cc1C)NC2 (stereo unspecified) | -5 | 2 | 29* | 2 | -5 | V1R ag confirm=0;OXTR counter=0
O=C(CN1CCN(Cc2ccc(Cl)cc2)C1=O)N1CCC2(CC1)OCCO2 | 0 | -1 | 0 | 3 | -11
Cc1ccsc1C(=O)C1CCCN(Cc2cccc(-n3cccn3)c2)C1 (stereo unspecified) | -11 | -1 | -1 | 0 | 6
COCCOC(=O)C1=C(N)Oc2c(c(=O)oc3ccccc23)[C@@]12C(=O)Nc1ccccc12 | -9 | 1 | 0 | 2 | -5
Oc1cc(Cl)ccc1Oc1ccc(Cl)cc1Cl | 50* | -3 | 0 | -2 | -9
O=C1NC(=O)N(c2ccccc2F)C(=O)/C1=C/c1ccc(Sc2nc3ccccc3[nH]2)o1 | 57* | 39* | 28* | 74* | -12
Nc1c(Br)cc2c3c(cccc13)-c1ccccc1-2 | 42 | x | x | 30 | x
C[N+]1(C)[C@@H]2CC(OC(=O)[C@H](CO)c3ccccc3)C[C@H]1[C@@H]1O[C@@H]12 (stereo partly specified) | -19 | 1 | 1 | 0 | -7
COC(=O)C1=C(c2ccccc2OCc2ccccc2)C[C@@H]2CC[C@H]1N2C(=O)NCCOc1ccc(OC)cc1 | 25 | 1 | 2 | 1 | -6
CC1CCN(CC(=O)c2ccc3c(c2)OCCO3)CC1 | -8 | 0 | 0 | 0 | -8
Nc1ccc(N2CCN(Cc3ccccc3Cl)CC2)c(Cl)c1 | 1 | 2 | 1 | 13 | -11
SMILES | TAAR1 antag | OXTR ag | V1R ag counter | TAAR1 agonist | OXTR potentiator | others
O=[N+]([O-])c1cccc(NP(=O)(Oc2ccccc2)Oc2ccccc2)c1 | 58* | 2 | 1 | 3 | -11
CN1CCN(c2ccc([N+](=O)[O-])c(SCCO)c2)CC1 | -9 | 4 | 0 | 1 | 12* | OXTR pot cf=-8
COC1C(C)OC(OC2CC(C)(O)Cc3cc4c(c(O)c32)C(=O)c2c(O)cc3c(c2C4=O)OC2OC3(C)C(O)C(N(C)C)C2O)C(OC)C1(C)OC (stereo unspecified) | 39 | x | x | 47* | x
CC1CCCN(CC(=O)c2ccc(Cl)c(Cl)c2)C1 (stereo unspecified) | 6 | -1 | -1 | 42* | -6
O=c1[nH]c(=O)n(-c2ccccc2)c(O)c1/C=C/C=Nc1ccccc1 | 6 | 16 | 13 | 13 | -8
COC(=O)C1=C(c2cccc(C#N)c2)C[C@@H]2CC[C@H]1N2C(=O)NCCO | 11 | 1 | 1 | 4 | 7
CC(=O)C1CCC2C3C(N4CC4)CC4=CC(=O)CCC4(C)C3CCC12C (stereo unspecified) | 12 | x | x | 3 | x
Cc1[nH]c2ccc(OC(F)(F)F)cc2c1CCNCc1cccc([N+](=O)[O-])c1 | 49* | 20* | 10 | 44* | -7 | OXTR ag confirm=13;V1aR counter 3x=8
CCCC[N+]1(C)[C@@H]2CC(OC(=O)[C@H](CO)c3ccccc3)C[C@H]1[C@@H]1O[C@@H]12 (stereo partly specified) | -9 | 0 | 0 | 0 | -1

From PubChem BioAssay
